Compound activity (PubChem)
Hck-Nef inh: inhibitors of Nef-activated human Hck kinase, primary screen, biochemical, Z-Lyte FRET, 384-well, Hck-YEEI | actives 0.68% (n = 220,000) | inhibition, % at 20 µM | Recombinant Hck-YEEI plus Nef, Z-Lyte FRET kinase assay | AID 463187, 2010 | Tyrosine-protein kinase HCK (Homo sapiens), P08631;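 active means Hck-Nef kinase inhibition above about 50%, limit read from the data; inactive means inhibition below that limit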;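 further: 0% = DMSO with Hck plus Nef and 100% = Hck alone without Nef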
Target sequence (P08631 whole entry, looked up): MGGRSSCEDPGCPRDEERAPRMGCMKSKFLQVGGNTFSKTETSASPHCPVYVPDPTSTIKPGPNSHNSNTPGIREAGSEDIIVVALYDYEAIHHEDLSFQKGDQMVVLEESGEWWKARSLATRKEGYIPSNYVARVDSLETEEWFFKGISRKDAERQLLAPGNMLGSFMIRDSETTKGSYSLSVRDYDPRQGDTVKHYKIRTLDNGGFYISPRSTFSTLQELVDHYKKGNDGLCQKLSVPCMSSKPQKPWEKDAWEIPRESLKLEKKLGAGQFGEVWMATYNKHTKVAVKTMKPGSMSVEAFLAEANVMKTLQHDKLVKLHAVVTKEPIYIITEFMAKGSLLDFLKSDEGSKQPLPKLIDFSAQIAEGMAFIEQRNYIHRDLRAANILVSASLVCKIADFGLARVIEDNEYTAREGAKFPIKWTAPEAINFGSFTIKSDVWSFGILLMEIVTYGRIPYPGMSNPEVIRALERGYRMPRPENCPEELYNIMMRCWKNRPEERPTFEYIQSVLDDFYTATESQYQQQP
RanGTP-Impb inh: inhibitors of RanGTP-importin-beta interaction, primary screen, biochemical, FRET, CFP-Ran, YFP-importin-beta, homogeneous. AID 2216, 2009. cell-free CFP-Ran/YFP-importin-beta FRET ratio. inhibition, % (test concentration not listed). actives 1.1% (n = 300,000). Ran GTPase (GTP-bound) - importin-beta complex;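 active means more than half of the replicate wells show a fall in the fluorescence ratio signal beyond about 16%, limit read from the data, passing the limit was not always enough; inconclusive means exactly half of the replicate wells pass the set limit; inactive means fewer than half of replicates pass the limit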;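 further: 0% = DMSO wells and 100% = Ran loaded with GDP instead of GTP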
Runt-SMMHC FRET: inhibitors of RUNX1 Runt–CBFb-SMMHC binding, primary screen, biochemical, FRET, Cerulean-Runt, Venus-CBFb-SMMHC, uHTS; inhibition, % at 20 µM; Cerulean-Runt/Venus-CBFb-SMMHC FRET ratio 530/480, 1 h; actives 0.74% (n = 220,000); Runt-related transcription factor 1 (Homo sapiens) + Core-binding factor subunit beta …;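 active means mean inhibition across duplicate retests at 20 µM reaching about 50%, limit read from the data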;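 further: 0% = DMSO wells and 100% = wells with excess untagged CBFb-SMMHC; inhibitors lower the FRET ratio by blocking Runt binding to CBFb-SMMHC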
Runt-CBFb FRET: inhibitors of RUNX1 Runt–CBFb binding, primary screen, biochemical, FRET, Cerulean-Runt, Venus-CBFb, uHTS; actives 0.46% (n = 220,000); AID 1496, 2009; Cerulean-Runt/Venus-CBFb FRET ratio 530/480, 1 h; inhibition, % at 20 µM;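 active means inhibition over about 50% at 20 µM in the single-dose screen, limit read from the data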;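 further: 0% = DMSO wells and 100% = excess unlabeled CBFb competitor control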
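test system = Cerulean-tagged RUNX1 Runt domain (FRET donor) fusion protein | reagent = Venus-CBFb binding partner, 100 nM | incubation = protein complex preformed 1 h, compound exposure 1 h, room temperature, dark | detection = FRET fluorescence | read-out basis = loss of energy transfer signal | controls = 5 µM unlabeled CBFb as full-inhibition high control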
* hit, by the source's call. A selection: hits, their analogues and other compounds. The true share with any hit is near 1.9%.

For COc1ccc(/C=N/Nc2ncnc3c2[nH]c2ccccc23)c(OC)c1OC the results were Hck-Nef inh 5, RanGTP-Impb inh 3, Runt-SMMHC FRET 10 and Runt-CBFb FRET 0.
For Cc1cccc2cc3c(nc12)-c1ccccc1C3=O the results were RanGTP-Impb inh 2.
For CC1(C)CC(=O)C=C(Nc2ccc(C(=O)O)cc2)C1 the results were Hck-Nef inh 0, RanGTP-Impb inh 29*, Runt-SMMHC FRET 0 and Runt-CBFb FRET 2.
Screening FC(F)(F)c1ccccc1NC(=S)N/N=C1\CC2CC=CC12 (stereo unspecified) returned Hck-Nef inh 23, Runt-SMMHC FRET 0 and Runt-CBFb FRET 3.
`COc1ccc(/C=C/c2nnc(NC(=O)CSc3ccc(C)cc3)s2)cc1` gave Hck-Nef inh 23, RanGTP-Impb inh 7, Runt-SMMHC FRET 124* and Runt-CBFb FRET 1.
O=C(NCc1cccc2[nH]ccc12)C1CCC(=O)N(CCc2ccccc2)C1 (stereo unspecified) was read as RanGTP-Impb inh -1.
`O=[N+]([O-])c1cc(Cl)cc(/C=N/NC(=S)Nc2ccc(S(=O)(=O)N3CCOCC3)cc2)c1O` gave Hck-Nef inh 15, RanGTP-Impb inh -1, Runt-SMMHC FRET -6 and Runt-CBFb FRET -7.
`CN(C)S(=O)(=O)c1cccc(C(=O)Nc2ccccc2[N+](=O)[O-])c1` gave Hck-Nef inh -1, RanGTP-Impb inh 4, Runt-SMMHC FRET -6 and Runt-CBFb FRET 1.
`Cc1cc([N+](=O)[O-])ccc1NC(=O)CN1C2CCC1CC(NC(=O)NC13CC4CC(CC(C4)C1)C3)C2` (stereo unspecified) gave Hck-Nef inh 15, RanGTP-Impb inh 5, Runt-SMMHC FRET 4 and Runt-CBFb FRET -2.
Screening CNC(=O)NC(=O)COC(=O)CCCSc1nc2ccccc2s1 returned Hck-Nef inh 1, RanGTP-Impb inh 0, Runt-SMMHC FRET 4 and Runt-CBFb FRET -2.
O=C(CN1C(=O)COc2ccc(S(=O)(=O)N3CCCCC3)cc21)NCc1ccc(F)cc1 was read as RanGTP-Impb inh 51*.
Screening Cc1cc(O)c(C=O)c2c1C(=O)Oc1c(CO)c(O)c3c(c1O2)C(O)OC3=O (stereo unspecified) returned Hck-Nef inh 33, Runt-SMMHC FRET 40 and Runt-CBFb FRET 53*.
For Cc1ccccc1CCN1CCCC(CN(C)C(=O)c2ccc3ncccc3c2)C1 (stereo unspecified) the results were RanGTP-Impb inh 1.
For COc1ccc(S(=O)(=O)Nc2ccccc2-c2nc3ccccc3[nH]c2=O)cc1 the results were RanGTP-Impb inh 1.
For COc1ccc(N(C(C)=O)S(=O)(=O)c2cc(OC)ccc2OC)cc1 the results were Hck-Nef inh 3, RanGTP-Impb inh 6, Runt-SMMHC FRET 4 and Runt-CBFb FRET 27.
`CN(C)CCCNc1c2c(nc3cc(-c4cccc(F)c4)nn13)CCC2` gave Hck-Nef inh 15, RanGTP-Impb inh 27*, Runt-SMMHC FRET 2 and Runt-CBFb FRET 0.
`COc1ccc2c(c1)c(C(=O)CN1CCN(Cc3ccccc3)CC1)c(C)n2C` gave Hck-Nef inh 7, RanGTP-Impb inh -2, Runt-SMMHC FRET -2 and Runt-CBFb FRET 0.
`COc1ccc2cc(-c3ccccc3)c(=O)oc2c1` gave RanGTP-Impb inh 3.
Screening Cc1ccc2c3c(cccc13)-c1ccccc1C2=O returned Hck-Nef inh 6, RanGTP-Impb inh 64*, Runt-SMMHC FRET 63* and Runt-CBFb FRET 19.
N=c1c(S(=O)(=O)c2ccc(Cl)cc2)cc2c(=O)n3ccccc3nc2n1Cc1ccco1 was read as RanGTP-Impb inh 96*.
`CCN1C(=O)N(S(=O)(=O)C(F)(F)F)[C@@H](c2ccccc2)C(C(=O)OC)=C1C` gave Hck-Nef inh 26, RanGTP-Impb inh 35*, Runt-SMMHC FRET 0 and Runt-CBFb FRET 0.
For N#C/C(=C/c1ccc(O)c(O)c1)C(=O)NCc1ccc(Cl)cc1 the results were RanGTP-Impb inh 7.
For COc1ccc2nc3c(cc2c1)c(NC(=O)c1cccs1)nn3CC(C)C the results were Hck-Nef inh 41, RanGTP-Impb inh 116*, Runt-SMMHC FRET 63* and Runt-CBFb FRET 62*.
For N#C/C(=C\c1ccc(-c2ccc([N+](=O)[O-])cc2)o1)C(=O)Nc1nc(-c2cccs2)cs1 the results were Hck-Nef inh 67*, RanGTP-Impb inh -3, Runt-SMMHC FRET -12 and Runt-CBFb FRET -5.
